The record followed here is ChEMBL document CHEMBL3297710, “Polyhydroxy cyclohexanols from a Dendrodochium sp. fungus associated with the sea cucumber Holothuria nobilis Selenka” (J Nat Prod, 2014).

The structures appear in SMILES notation. Calls of active or inactive are those of the source. No cut-off for these calls is given here. Some results are limits rather than exact numbers.

One test relates to A549. The test can be described thus: Cytotoxicity against human A549 cells assessed as growth inhibition by MTT assay. The test is classed as functional, cell-based. Put shortly: (§1)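 Modified MTT colorimetric assay on human lung adenocarcinoma A549 and human osteosarcoma MG63 cells, with adriamycin as the positive control.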
(In general: Tetrazolium assays rely on reduction of a dye to a coloured formazan, in cell work by metabolically active cells.)

For a further test, the system named is MG-63. Description: Cytotoxicity against human MG63 cells assessed as growth inhibition by MTT assay. The test is classed as functional, cell-based. In short, it runs like this:
as §1

In test [1] the test system is Candida albicans. The test can be described thus: Antifungal activity against Candida albicans Y0109 assessed as growth inhibition by automatic microplate reader analysis. The test is classed as functional. Put shortly: (§2)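 Broth microdilution growth read by optical density at 630 nm on a microplate reader. MIC80 was taken as the first well showing roughly 80% growth reduction relative to the drug-free well.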

For test [2], the system named is Candida albicans. The test can be described thus: Antifungal activity against Candida albicans SC5314 assessed as growth inhibition by automatic microplate reader analysis. The test is classed as functional. In short, it runs like this: as §2
For the next test, the system named is Candida parapsilosis. The test can be described thus: Antifungal activity against Candida parapsilosis 22019 assessed as growth inhibition by automatic microplate reader analysis. It counts as functional. Particulars: Lodderomyces parapsilosis. Put shortly: as §2
For the next test, the system named is Nakaseomyces glabratus. Description: Antifungal activity against Candida glabrata 537 assessed as growth inhibition by automatic microplate reader analysis. It counts as functional. In short, it runs like this: as §2
The subject of a further test is Cryptococcus neoformans. The test can be described thus: Antifungal activity against Cryptococcus neoformans 32609 assessed as growth inhibition by automatic microplate reader analysis. It counts as functional. Put shortly: as §2
The next test relates to Aspergillus fumigatus. The test can be described thus: Antifungal activity against Aspergillus fumigatus 07544 assessed as growth inhibition by automatic microplate reader analysis. It counts as functional. Put shortly:
as §2

In a further test the test system is Trichophyton rubrum. The test can be described thus: Antifungal activity against Trichophyton rubrum Cmccftla assessed as growth inhibition by automatic microplate reader analysis. The test is classed as functional. Put shortly:
as §2

For a further test, the system named is Nannizzia gypsea. The test can be described thus: Antifungal activity against Microsporum gypseum Cmccfmza assessed as growth inhibition by automatic microplate reader analysis. The test is classed as functional. Put shortly:
as §2

What is called MIC80 is an inhibitory concentration at the 80% level, which refers to growth in some studies and to a panel of isolates in others. In the case of `C[C@@H](O)/C=C/C=C/[C@H]1OC[C@H]2[C@@H](O)[C@@H](O)[C@H](O)C[C@@H]21`, the inhibition result in the test on A549 and in the test on MG-63 was “inactive” each time. In addition, the MIC80 with Candida albicans [1], with Candida albicans [2], in the test with Candida parapsilosis, with Nakaseomyces glabratus, in the test with Cryptococcus neoformans and in the test with Aspergillus fumigatus was greater than 64 µg/mL throughout. For the same compound, the MIC80 in the test on Trichophyton rubrum and in the test with Nannizzia gypsea was greater than 64 µg/mL in each case.

Consider `C/C=C/C=C/C=C/[C@H]1C[C@@H](O)C[C@H](O)[C@@H]1CO`, for which the inhibition entry with A549 and in the test with MG-63 was “inactive” throughout. Further, the MIC80 in the test on Candida albicans [1] is 16 µg/mL; with Candida albicans [2], 16 µg/mL; in the test on Candida parapsilosis it was 16 µg/mL; with Nakaseomyces glabratus, 16 µg/mL; in the test on Cryptococcus neoformans, 8 µg/mL; with Aspergillus fumigatus, greater than 64 µg/mL. The MIC80 was 8 µg/mL with Trichophyton rubrum and 16 µg/mL with Nannizzia gypsea.

Consider `C/C=C/C=C/C=C/[C@H]1C[C@@H](O)[C@H](O)[C@H](O)[C@@H]1CO`, for which the inhibition result with A549 and in the test on MG-63 was “inactive” each time. Besides, the MIC80 in the test on Candida albicans [1] was 16 µg/mL; in the test with Candida albicans [2], greater than 64 µg/mL; in the test on Candida parapsilosis it was greater than 64 µg/mL; in the test on Nakaseomyces glabratus, greater than 64 µg/mL; with Cryptococcus neoformans, greater than 64 µg/mL; in the test on Aspergillus fumigatus, greater than 64 µg/mL. The MIC80 with Trichophyton rubrum and in the test on Nannizzia gypsea was greater than 64 µg/mL throughout.

Regarding `C/C=C/C=C/C=C/[C@H]1C[C@@H](O)[C@H](O)C(=O)[C@@H]1CO`, the inhibition entry with A549 and in the test with MG-63 was “inactive” in each case. Further, the MIC80 in the test on Candida albicans [1] was 16 µg/mL; with Candida albicans [2], 16 µg/mL; in the test with Candida parapsilosis it was 16 µg/mL; in the test on Nakaseomyces glabratus it was 16 µg/mL; in the test on Cryptococcus neoformans, 16 µg/mL; in the test with Aspergillus fumigatus, greater than 64 µg/mL. Besides, the MIC80 was 16 µg/mL in the test with Trichophyton rubrum and greater than 64 µg/mL with Nannizzia gypsea.

Regarding `COc1cccc2c1C(=O)c1c(O)c3c(c(O)c1C2=O)C[C@@](O)(C(=O)CO)C[C@@H]3O[C@H]1C[C@H](N)[C@H](O)[C@H](C)O1` [DOXORUBICIN], the IC50 result in the test with A549 is “Not Active”. Also, the inhibition result in the test on MG-63 is “inactive”.

In the case of `OC(Cn1cncn1)(Cn1cncn1)c1ccc(F)cc1F` [FLUCONAZOLE], the MIC80 in the test with Candida albicans [1] is 0.25 µg/mL; in the test with Candida albicans [2], 0.25 µg/mL; in the test with Candida parapsilosis, 1 µg/mL; in the test on Nakaseomyces glabratus it was 2 µg/mL; in the test with Cryptococcus neoformans it was 1 µg/mL; in the test on Aspergillus fumigatus, greater than 64 µg/mL. Moreover, the figures for the MIC80 in the test on Trichophyton rubrum and in the test on Nannizzia gypsea were 1 µg/mL and 8 µg/mL, respectively.

Turning to `CCC(C)n1ncn(-c2ccc(N3CCN(c4ccc(OCC5COC(Cn6cncn6)(c6ccc(Cl)cc6Cl)O5)cc4)CC3)cc2)c1=O` (configuration not stated) [ITRACONAZOLE], the MIC80 in the test on Candida albicans [1] is 4 µg/mL; with Candida albicans [2] it was 4 µg/mL; in the test with Candida parapsilosis it was 8 µg/mL; in the test with Nakaseomyces glabratus, 2 µg/mL; in the test with Cryptococcus neoformans it was 4 µg/mL; in the test with Aspergillus fumigatus, 32 µg/mL. In addition, the figures for the MIC80 with Trichophyton rubrum and in the test with Nannizzia gypsea were 2 µg/mL and 4 µg/mL, respectively.

Regarding `CC(=O)N1CCN(c2ccc(OCC3COC(Cn4ccnc4)(c4ccc(Cl)cc4Cl)O3)cc2)CC1` (configuration not stated) [KETOCONAZOLE], the MIC80 in the test with Candida albicans [1] stood at 0.0625 µg/mL; in the test on Candida albicans [2], 0.125 µg/mL; in the test with Candida parapsilosis, 0.25 µg/mL; in the test on Nakaseomyces glabratus, 0.125 µg/mL; in the test with Cryptococcus neoformans it was 0.25 µg/mL; with Aspergillus fumigatus, 2 µg/mL. In addition, the MIC80 in the test on Trichophyton rubrum is 0.0625 µg/mL; in the test with Nannizzia gypsea, 0.125 µg/mL.

For `CN(C/C=C/C#CC(C)(C)C)Cc1cccc2ccccc12` [TERBINAFINE], the MIC80 with Candida albicans [1] is greater than 64 µg/mL; in the test on Candida albicans [2] it was 64 µg/mL; in the test with Candida parapsilosis, 8 µg/mL; in the test with Nakaseomyces glabratus, 8 µg/mL; in the test on Cryptococcus neoformans it was 8 µg/mL; with Aspergillus fumigatus, 4 µg/mL. The values for the MIC80 with Trichophyton rubrum and in the test on Nannizzia gypsea were 1 µg/mL and 0.25 µg/mL, respectively.

In the case of `C[C@@H](c1ncncc1F)[C@](O)(Cn1cncn1)c1ccc(F)cc1F` [VORICONAZOLE], the MIC80 with Candida albicans [1] came to 0.5 µg/mL; in the test on Candida albicans [2], 0.25 µg/mL; in the test on Candida parapsilosis, 2 µg/mL; with Nakaseomyces glabratus it was 0.25 µg/mL; in the test with Cryptococcus neoformans it was 0.25 µg/mL; in the test on Aspergillus fumigatus it was 4 µg/mL. Besides, the MIC80 in the test on Trichophyton rubrum was 0.125 µg/mL; in the test on Nannizzia gypsea, 0.5 µg/mL.
